{"data": "Measurements gathered from unrelated publications", "medium": "Caco-2", "note": "Compare with care: the assays were run in different laboratories."}
{"SMILES": "O=C(CCc1ccc(O)cc1)c1c(O)cc(O)cc1O[C@@H]1O[C@H](CO)[C@@H](O)[C@H](O)[C@H]1O", "conditions": "100 µg/mL, 2 h", "Papp B→A [×10⁻⁶ cm/s]": 5.39}
{"SMILES": "N#Cc1ccc(C[C@H](Nc2nnc(-c3ccc(F)cc3)o2)C(=O)N2CCc3ccccc32)cc1", "conditions": "100 µM, 2 h", "Papp B→A [×10⁻⁶ cm/s]": 237}
{"SMILES": "CCCCCCOC(=O)NC(=N)c1ccc(NCc2nc3cc(C(=O)N(CCC(=O)OCC)c4ccccn4)ccc3n2C)cc1", "conditions": "5 µM, 2 h", "Papp B→A [×10⁻⁶ cm/s]": 1.1}
{"SMILES": "CCCCCOC(=O)Nc1nc(=O)n([C@@H]2O[C@H](C)[C@@H](O)[C@H]2O)cc1F", "conditions": "4 h", "Papp B→A [×10⁻⁶ cm/s]": 14.3}
{"SMILES": "COc1ccc(-c2coc3cc(O)cc(O)c3c2=O)cc1", "conditions": "100 µg/mL, 2 h", "Papp B→A [×10⁻⁶ cm/s]": 21.2}
{"SMILES": "N#Cc1ccc(C[C@H](NC(=O)Nc2ccc(F)cc2)C(=O)N2CCc3ccccc32)cc1", "conditions": "100 µM, 2 h", "Papp B→A [×10⁻⁶ cm/s]": 218}
{"SMILES": "Cc1cc(C)c(CNC(=O)c2cc(Cl)c3c(c2C)O[C@@](C)([C@H]2CC[C@H](N(C)C)CC2)O3)c(=O)[nH]1", "conditions": "100 µM", "Papp B→A [×10⁻⁶ cm/s]": 16.3}
{"SMILES": "COc1cc(NC(=O)Cn2cc(Cl)c3cc(F)c(-c4cnn(C)c4)cc32)cc(OC)c1OC", "Papp B→A [×10⁻⁶ cm/s]": 1.51}
{"SMILES": "C[C@@H]1O[C@@H](O[C@H]2[C@H](Oc3cc(O)c4c(c3)O[C@H](c3ccc(O)cc3)CC4=O)O[C@H](CO)[C@@H](O)[C@@H]2O)[C@H](O)[C@H](O)[C@H]1O", "conditions": "100 µg/mL, 2 h", "Papp B→A [×10⁻⁶ cm/s]": 8.02}
{"SMILES": "C[C@H]1O[C@@H](O[C@H]2[C@@H](O)C[C@H](O[C@H]3[C@@H](O)C[C@H](O[C@H]4CC[C@@]5(C)[C@H](CC[C@@H]6[C@@H]5C[C@@H](O)[C@]5(C)[C@@H](C7=CC(=O)OC7)CC[C@]65O)C4)O[C@@H]3C)O[C@@H]2C)C[C@H](O)[C@@H]1O", "conditions": "10 µM, 2 h", "Papp B→A [×10⁻⁶ cm/s]": 13.6}
{"SMILES": "C=CC(=O)NC1CCN(c2ncc3ncnc(Nc4ccc(Oc5ccc6c(c5)ncn6C)c(C)c4)c3n2)CC1", "Papp B→A [×10⁻⁶ cm/s]": "~9"}
{"SMILES": "N#Cc1ccc(C[C@H](Nc2c(Nc3ccc(Br)cc3)c(=O)c2=O)C(=O)N2CCc3ccccc32)cc1", "conditions": "100 µM, 2 h", "Papp B→A [×10⁻⁶ cm/s]": 249}
{"SMILES": "O=C(CCc1ccc(O)cc1)c1c(O)cc(O)cc1O", "conditions": "100 µg/mL, 2 h", "Papp B→A [×10⁻⁶ cm/s]": 12.2}
{"SMILES": "Cc1ccc(N(c2ccc(NC(=O)CN(C)c3ccccc3N3CCCC3=O)cc2)C(C)C)cc1", "Papp B→A [×10⁻⁶ cm/s]": 2.52}
